According to ChEMBL document CHEMBL2407057, “Structural variations on antitumour agents derived from bisacylimidoselenocarbamate. A proposal for structure-activity relationships based on the analysis of conformational behaviour” (Eur J Med Chem, 2013):

Legend:
[1] = Prodrug activation assessed as induction of NaBH4-induced DiMeDiSe release at 60 mM after 8 hrs by head space gas chromatography mass spectrometry analysis; conditions: 60000 µM
Method in brief: (§1)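 Compounds dissolved at 60 mM in 5% DMSO/H2O and held at room temperature in sealed vials. Headspace sampled at 8, 16 and 24 h for HS-GC–MS on an HP-5MS column with helium carrier at 1 mL/min, 50:1 split, and EI at 70 eV. SCAN mode was used to set SIM for MeSeH (tR 1.5 min) and DiMeDiSe (tR 2.9 min). Read-out was peak area.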

[2] = Prodrug activation assessed as induction of NaBH4-induced MeSeH release at 60 mM after 8 hrs by head space gas chromatography mass spectrometry analysis; conditions: 60000 µM; method in brief: as §1
MCF7 = assay: Cytotoxicity against human MCF7 cells after 72 hrs by MTT assay; type: functional; conditions: MCF7, 72 h; for GI50: read-out: pGI50 (converted)
HT-29 = assay: Cytotoxicity against human HT-29 cells after 72 hrs by MTT assay; type: functional; conditions: HT-29, 72 h; for GI50: read-out: pGI50 (converted)
[3] = Prodrug activation assessed as induction of NaBH4-induced […] release at 60 mM after 16 hrs by head space gas chromatography mass spectrometry analysis; conditions: 60000 µM; method in brief: as §1
[4] = Prodrug activation assessed as induction of NaBH4-induced […] release at 60 mM after 24 hrs by head space gas chromatography mass spectrometry analysis; conditions: 60000 µM; method in brief: as §1

Structure (SMILES)	Drug metabolism [1]	Drug metabolism [2]	CC50 (MCF7; read-out: LC50 (the source's name))	GI50 (MCF7)	TGI (HT-29)	GI50 (HT-29)	Drug metabolism [3]	Drug metabolism [4]
C[Se]/C(=N\C(=O)c1csc([N+](=O)[O-])c1)NC(=O)c1csc([N+](=O)[O-])c1	Not Active	Active						
CN(Cc1cnc2nc(N)nc(N)c2n1)c1ccc(C(=O)N[C@@H](CCC(=O)O)C(=O)O)cc1 [METHOTREXATE]			> 100 µM					
C[Se]/C(=N\C(=O)c1c2ccccc2nc2ccccc12)NC(=O)c1c2ccccc2nc2ccccc12	Not Active	Not Active		73.9 µM	64 µM	7.63 µM	Active	Active
COc1cccc2c1C(=O)c1c(O)c3c(c(O)c1C2=O)C[C@@](O)(C(=O)CO)C[C@@H]3O[C@H]1C[C@H](N)[C@H](O)[C@H](C)O1 [DOXORUBICIN]					6.31 µM			
CC(=O)O[C@H]1C(=O)[C@@]2(C)[C@H]([C@H](OC(=O)c3ccccc3)[C@]3(O)C[C@H](OC(=O)[C@H](O)[C@@H](NC(=O)c4ccccc4)c4ccccc4)C(C)=C1C3(C)C)[C@]1(OC(C)=O)CO[C@@H]1C[C@@H]2O [PACLITAXEL]					0.2 µM			
C[Se]/C(=N\C(=O)c1ccco1)NC(=O)c1ccco1	Active	Active					Active	Active
C[Se]/C(=N\C(=O)c1cc(-c2ccccc2)nc2ccccc12)NC(=O)c1cc(-c2ccccc2)nc2ccccc12	Not Active	Not Active		0.49 µM	32.6 µM	0.46 µM		
CC[C@@]1(O)C(=O)OCc2c1cc1n(c2=O)Cc2cc3ccccc3nc2-1 [CAMPTOTHECIN]					0.79 µM			
C[Se]/C(=N\C(=O)c1ccc2c(c1)OCO2)NC(=O)c1ccc2c(c1)OCO2	Not Active	Not Active		0.99 µM		0.53 µM		
C[Se]/C(=N\C(=O)c1cnc2ccccc2c1)NC(=O)c1cnc2ccccc2c1	Not Active	Not Active		0.66 µM		0.2 µM	Active	Active
C[Se]/C(=N\C(=O)c1ccno1)NC(=O)c1ccno1	Active	Not Active						
C[Se]/C(=N\C(=O)c1sccc1Cl)NC(=O)c1sccc1Cl	Active	Active			38.8 µM			
C[Se]/C(=N\C(=O)c1cccs1)NC(=O)c1cccs1	Active	Not Active					Active	Active
C[Se]/C(=N\C(=O)c1cc2ccccc2s1)NC(=O)c1cc2ccccc2s1	Not Active	Not Active		5.07 µM	40.1 µM	5.62 µM		
